Test results from ChEMBL document CHEMBL1129452, “Phenethylthiazolylthiourea (PETT) compounds as a new class of HIV-1 reverse transcriptase inhibitors. 2. Synthesis and further structure-activity relationship studies of PETT analogs” (J Med Chem, 1996).

Tests used:
[1] = system: MT4; assay: Inhibition of mutant type (Cys181) HIV-1 (IIIB) replication in MT-4 cells; assay type: functional; details: Homo sapiens, read-out: ED50 (the source's name)
How it was run: (§1)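 MT-4 cells (human T cell line) in RPMI 1640 with 10% fetal calf serum, penicillin and streptomycin, seeded at 2 × 10⁴ cells/well. Infected with 10-20 TCID₅₀ of mutant HIV-1 IIIB per well, with the compound added at different concentrations. Incubated at 37 °C in CO₂. Cell viability read by XTT dye at day 5 or 6. Activity taken as the reduction in viral cytopathic effect, given as ED₅₀. Mutants were raised by passage in stepwise increasing concentrations of non-nucleoside RT inhibitors.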

[2] = system: MT4; assay: Inhibition of mutant type (Ile100) HIV-1 (IIIB) replication in MT-4 cells; assay type: functional; details: Homo sapiens, read-out: ED50 (the source's name); how it was run: as §1
[3] = system: MT4; assay: Tested for the inhibition of wild type HIV-1 (IIIB) replication in MT-4 cells; assay type: functional; details: Homo sapiens, read-out: ED50 (the source's name)
How it was run: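 MT-4 human T cells in RPMI 1640 with 10% fetal calf serum, penicillin and streptomycin, seeded at 2 × 10⁴ cells/well and infected with 10-20 TCID₅₀ HIV-1 IIIB per well. Compounds were added over a concentration range and cultures kept at 37 °C in CO₂. Viability was read by XTT at day 5 or 6, and activity was taken as reduction of viral cytopathic effect.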

[4] = target: T1, Human immunodeficiency virus type 1 reverse transcriptase (Human immunodeficiency virus 1, UniProt Q72547); assay: Tested for the inhibition of mutant type (Cys181) HIV-1 (IIIB) RT
[5] = target: T1, Human immunodeficiency virus type 1 reverse transcriptase; assay: Tested for the inhibition of mutant type (Ile100) HIV-1 (IIIB) RT
[6] = target: T1, Human immunodeficiency virus type 1 reverse transcriptase; assay: Tested for the inhibition of wild type HIV-1 (IIIB) RT
[7] = system: MT4; assay: Inhibition of HIV-1(IIIB) variants (Ile100/Cys181) in HIV-1 MT-4 cells; assay type: functional; details: Homo sapiens, read-out: ED50 (the source's name); how it was run: as §1
[8] = system: MT4; assay: Inhibition of HIV-1(IIIB) variants (Ile100/Asn103) in HIV-1 MT-4 cells; assay type: functional; details: Homo sapiens, read-out: ED50 (the source's name); how it was run: as §1

Compound	EC50 [1] [nM]	EC50 [2] [nM]	EC50 [3] [nM]	IC50 [4] [nM]	IC50 [5] [nM]	IC50 [6] [nM]	EC50 [7] [nM]	EC50 [8] [nM]
Fc1cc(F)c(CCNC(=S)Nc2ccc(Cl)cn2)c(F)c1	1500	2000	10	290	810	2		
S=C(NCCc1c[nH]c2ccccc12)Nc1ccc(Br)cn1	300	3000	110	320	> 2500	30		
S=C(NCCn1nc2ccccc2n1)Nc1ccc(Br)cn1	1000	2000	14	100	2000	3		
COc1ccc2[nH]cc(CC/N=C(\S)Nc3ccc(Br)cn3)c2c1	900	> 2000	500	2500	> 2500	320		
Cn1cccc1CCNC(=S)Nc1ccc(Cl)cn1	> 2000	> 2000	250	1400	2700	90		
COc1ccc(F)c(CC/N=C(\S)Nc2ccc(Cl)cn2)c1C#N	100	400	11	1100	1100	5		
Cc1cc2nn(CCNC(=S)Nc3ccc(Br)cn3)nc2cc1C	> 2000	> 2000	220	100	> 2500	150		
CCOc1ccc(F)c(CC/N=C(\S)Nc2nc(C(F)(F)F)cs2)c1Cl	> 2000	> 2000	70	7000	7000	47		
Cn1cccc1CC/N=C(\S)Nc1ccc(C#N)cn1	> 2000	> 2000	110	1100	3500	70		
COc1ccc(F)c(CCNC(=S)Nc2ccc(Br)cn2)c1OC	200	3000	12	85	430	7		
CN(C)c1ccc(F)c(CCNC(=S)Nc2ccc(Cl)cn2)c1F	700	> 2000	40	190	1900	8		
COCc1ccc(F)c(CCNC(=S)Nc2ccc(Br)cn2)c1F	300	2500	6	100	720	4		
CCOc1ccc(F)c(CCNC(=S)Nc2ccc(Cl)cn2)c1Cl	7	600	8	30	130	6		
CCOc1ccc(F)c(CCNC(=S)Nc2ccc(I)cn2)c1Cl	200	3000	15	130	420	8		
CCOc1cccc(F)c1CCNC(=S)Nc1ccc(Br)cn1	7	90	13	25	50		1000	1600
CCOc1ccc(OCC)c(CCNC(=S)Nc2ccc(Br)cn2)c1	800	> 2000	18	707	1650	18		

Compound	EC50 [1] [nM]	EC50 [2] [nM]	EC50 [3] [nM]	IC50 [4] [nM]	IC50 [5] [nM]	IC50 [6] [nM]	EC50 [7] [nM]	EC50 [8] [nM]
CNC(=O)c1ccc(F)c(CC/N=C(\S)Nc2ccc(Br)cn2)c1F	300	> 2000	80	> 2000	> 2000	23		
N#Cc1ccoc1CCNC(=S)Nc1ccc(Cl)cn1	200	700	20	2600	2600	60		
O=C1c2c(Cl)ccc(Cl)c2C(=O)N1CCNC(=S)Nc1ccc(Cl)cn1	> 2000	> 2000	19	10	230	2		
CCOc1c(Cl)cc(F)c(CCNC(=S)Nc2ccc(Br)cn2)c1Cl	20	1000	13	660	240	21		
COc1ccc(F)c(CCNC(=S)Nc2ccc(Br)cn2)c1F	50	600	15	60	870	6		
CC(=O)NCc1ccc(F)c(CCNC(=S)Nc2ccc(Br)cn2)c1F	> 2000	> 2000	900	> 2000	> 2000	45		
CCOc1ccc(F)c(CCNC(=S)Nc2ccc(C#N)cn2)c1Cl	30	500	3	30	110	5		
COc1ccc(F)c(CCNC(=S)Nc2ccc(C#N)cn2)c1C#N	30	200	1	50	60	3		
CCOc1ccc(Cl)c(CC/N=C(\S)Nc2ccc(Br)cn2)c1F	50	900	18	9	90	2	> 10000	> 10000
CN(C)c1ccc(F)c(CCNC(=S)Nc2ccc(Br)cn2)c1F	1000	> 2000	40	170	1900	7		
Fc1cccc(F)c1CCNC(=S)Nc1ccc(Br)cn1	150	600	13	30	50			
CN(C)c1cc(F)c(CCNC(=S)Nc2ccc(Cl)cn2)c(F)c1	900	1500	18	130	270	20		
CCc1cc(NCc2nc3c(Cl)ccc(Cl)c3o2)c(O)nc1C [L-697661]	> 11000	850	65	7700	850			
Cc1ccnc2c1NC(=O)c1cccnc1N2C1CC1 [NEVIRAPINE]	22000	620	150				> 10000	8000
CCOc1ccc(F)c(CCNC(=S)Nc2ccc(Br)cn2)c1Cl [THIOUREA, N-(5-BROMO-2-PYRIDINYL)-N'-(2-(2-CHLORO-3-ETHOXY-6-FLUOROPHENYL)ETHYL)-]	30	400	7	50	190	12		
S=C(NCCc1ccccn1)Nc1ccc(Br)cn1 [TROVIRDINE]			20					
